In general, IC50 refers to the midpoint of a concentration-inhibition curve. For orientation: fraction remaining means the share of the starting amount still present when the sample was taken. A low value points to more turnover.

This is an account of results in PMC4203308 (Biomacromolecules, 2013).

One data set deals with S aureus (25923). In words: microbe, parasite or virus in culture. Type of data set: cell-based, Staphylococcus aureus. As to conditions: for Antimicrobial activity (MIC): 25923, 20 h.
The test system of a further data set is S. Epidermidis (35984). In words: microbe, parasite or virus in culture. As to conditions: for Antimicrobial activity (MIC): 35984, 20 h. Type of data set: cell-based.
Data set [1] can be described thus: in vitro. Type of data set: cell-based. The conditions noted are these: human.
The next data set concerns S. aureus (29213). In words: microbe, parasite or virus in culture. Type of data set: cell-based, Staphylococcus aureus. As to conditions: for Antimicrobial activity (MIC): 29213, 20 h.
In data set [2] the test system is human lung carcinoma A549 cells. In words: Kinetics of peptide-induced cell membrane damage, LIVE/DEAD kit. Format: cell-based. As to conditions: LIVE/DEAD dye staining, 120 minutes of incubation. An outline of the steps:
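A549 cells (freshly trypsinized) seeded at 2 × 10⁴ cells/well in collagen-coated glass chambers, grown overnight in F12K/10% FBS at 37 °C, 5% CO₂. Cells were PBS-washed three times and stained with LIVE/DEAD for 15 min. Test compound was added at a final 10 µM, and confocal images were taken over time (ex 488 nm; em 505–530 nm live, 560 nm dead). Membrane integrity was taken as % green of total green+red pixels.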

A further data set is described as follows: Peptide aggregation. Type of data set: physicochemical.
Data set [3] in a line: in vitro. Type of data set: in vitro ADME.
Data set [4] concerns Staphylococcus aureus (ATCC 25923). In words: Co-culture of bacteria and mammalian cells: effect on bacteria. The conditions noted are these: A549 monolayer + S. aureus (25923), 20 µM peptide, 6 hours. Format: cell-based.
[5] abbreviates: Staphylococcus aureus, 20 h, read-out: Antimicrobial activity (MIC).

≈ marks a conversion by molar mass, not a printed value. Where “and” joins values, the source holds several entries; their conditions need not be identical. Equal entries are not always repeated. Where no end group is shown, it is not given here.

As to FLGALFKALSKLL [PTP-7], the “Antimicrobial activity (MIC)” value stood at 4 µg/mL in the data set on S aureus (25923), 8 µg/mL with S. Epidermidis (35984) and 8 µg/mL in the data set on S. aureus (29213). In addition, inhibition in the data set “in vitro [1]” was half-maximal at 9 µM (IC50 at 2 h).
For the compound FLGALFRALSRLL [CL-1], the “Antimicrobial activity (MIC)” value in the data set on S aureus (25923) came to 8 µg/mL; in the data set on S. Epidermidis (35984), 4 µg/mL; with S. aureus (29213), 8 µg/mL. For the same compound, in data set [2], the Cell lysis reached is below 100%. For the same compound, the “Size of peptide aggregates (Nanosizer)” value in “Peptide aggregation” (PBS pH 7.4, 37 °C, long (> 4–6 hours / overnight) incubation, Zeta nanosizer) is > 2.0 µm and 2.5 µm. Also, the “Aggregate formation at acidic pH (in words)” value in the data set “Peptide aggregation” (acidic pH, even very high peptide concentrations and long incubation) is “unable to form aggregates at acidic pH”. In addition, in the data set “Peptide aggregation” (after overnight incubation, PBS pH 7.4, DLS and congo red), the “Fraction of peptide in solution existing as aggregates” value was 90–95% and ~95%. Further, the “Time for aggregates to dissolve completely at pH 5.5” value in “Peptide aggregation” (solution pH adjusted from physiological pH to pH=5.5 with HCl) is on record as below 30 minutes. Further, the “estimated half-life in human sera” value in “in vitro [3]” is 8 to 9 h. Further, the amount remaining at 5 h, 10 µM in the data set “in vitro [3]” (human, serum) was above 95%. In addition, in data set [4], the “Effect on S. aureus in co-culture (in words)” value is listed as “only S. aureus were selectively killed”.
Turning to `CC1(C)S[C@@H]2[C@H](NC(=O)Cc3ccccc3)C(=O)N2[C@H]1C(=O)O` [Penicillin G], the MIC came out at 1 µg/mL (≈ 2.99 µM) with S aureus (25923) (setting [5]); 4 µg/mL (≈ 12 µM) in the data set on S. Epidermidis (35984) (Staphylococcus epidermidis, 20 h, read-out: Antimicrobial activity (MIC)); 16 µg/mL (≈ 47.8 µM) with S. aureus (29213) (setting [5]).
